Data on one compound can be found in ChEMBL document CHEMBL4312027, “Synthesis, characterization, and biological activity of a triphenylphosphonium-containing imidazolium salt against select bladder cancer cell lines” (Eur J Med Chem, 2020).

In data set [1] the test system is RT-112. Put plainly: Growth inhibition of human RT112 cells at 1000 uM measured after 5 mins by Celltiter-Glo luminescent cell viability assay. In kind it is functional, cell-based. In a few lines: (§1)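 Cells seeded 10000/well, 24 h, then exposed in ATCC-recommended medium to 62.5–2000 μM (two-fold steps) or vehicle for the set time (5–60 min), then normal medium. After 24 h, plates equilibrated 30 min at room temperature, CellTiter-Glo added, 2 min at room temperature, luminescence read. Survival relative to vehicle control; quadruplicate.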
A general note: ATP-based viability assays read luminescence as a measure of living cells.

For data set [2], the system named is RT-4. Put plainly: Growth inhibition of human RT4 cells measured after 1 hr by Celltiter-Glo luminescent cell viability assay. Conditions: RT-4, 1 h. In kind it is functional. An outline of the steps:
as §1

The test system of data set [3] is RT-4. Put plainly: Growth inhibition of human RT4 cells at 1000 uM measured after 5 mins by Celltiter-Glo luminescent cell viability assay. It is filed as functional, cell-based. In a few lines:
as §1

The next data set has as its system HCC 2998. Kind of data set: Growth inhibition of human HCC2998 cells assessed as growth percent at 10 uM incubated for 48 hrs by sulforhodamine B assay relative to control. It is filed as functional. Conditions: HCC 2998, 48 h, read-out: Activity.
The subject of the next data set is HCT-15. Put plainly: Growth inhibition of human HCT15 cells assessed as growth percent at 10 uM incubated for 48 hrs by sulforhodamine B assay relative to control. In kind it is functional. Conditions: HCT-15, 48 h, read-out: Activity.
Another data set deals with HT-29. Kind of data set: Growth inhibition of human HT-29 cells assessed as growth percent at 10 uM incubated for 48 hrs by sulforhodamine B assay relative to control. It is filed as functional. Conditions: HT-29, 48 h, read-out: Activity.
The subject of another data set is U-251. Put plainly: Growth inhibition of human U251 cells assessed as growth percent at 10 uM incubated for 48 hrs by sulforhodamine B assay relative to control. It is filed as functional. As to conditions: U-251, 48 h, read-out: Activity. For orientation: In SRB staining, fixed cells bind dye roughly in proportion to their protein.
In another data set the test system is Malme-3M. Put plainly: Growth inhibition of human MALME-3M cells assessed as growth percent at 10 uM incubated for 48 hrs by sulforhodamine B assay relative to control. It is filed as functional. As to conditions: read-out: Activity.
In a further data set the test system is SK-MEL-28. Put plainly: Growth inhibition of human SK-MEL-28 cells assessed as growth percent at 10 uM incubated for 48 hrs by sulforhodamine B assay relative to control. Conditions: SK-MEL-28, 48 h, read-out: Activity. It is filed as functional.
A further data set relates to NCI/ADR-RES. Put plainly: Growth inhibition of human NCI/ADR-RES cells assessed as growth percent at 10 uM incubated for 48 hrs by sulforhodamine B assay relative to control. It is filed as functional. Conditions: read-out: Activity.
The next data set relates to 786-0. Put plainly: Growth inhibition of human 786-0 cells assessed as growth percent at 10 uM incubated for 48 hrs by sulforhodamine B assay relative to control. Conditions: 786-0, 48 h, read-out: Activity. In kind it is functional.
In data set [4] the test system is RT-112. Put plainly: Anticlonogenic activity against human RT112 cells assessed as no colony formation at 250 to 500 uM incubated for 1 hr measured after culturing in normal medium for 10 days by crystal violet staining assay. In kind it is functional, cell-based. In a few lines: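 Cells seeded at 500/well, treated 24 h later with 250 or 500 μM drug or vehicle for 1 h. Cells were then grown in normal media for 10 days, stained with 0.5% crystal violet in 20% MeOH/water at 4 °C for 5 min, washed, dried and imaged. Run in triplicate.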

The subject of the next data set is UO-31. Kind of data set: Growth inhibition of human UO31 cells assessed as growth percent at 10 uM incubated for 48 hrs by sulforhodamine B assay relative to control. It is filed as functional. Conditions: UO-31, 48 h, read-out: Activity.
In the next data set the test system is MDA-MB-468. Put plainly: Growth inhibition of human MDA-MB-468 cells assessed as growth percent at 10 uM incubated for 48 hrs by sulforhodamine B assay relative to control. In kind it is functional. As to conditions: MDA-MB-468, 48 h, read-out: Activity.
For data set [5], the system named is RT-112. Kind of data set: Induction of apoptosis in human RT112 cells assessed as increase in PARP cleavage at 500 uM incubated for 1 hr and measured immediately after treatment by Western blot analysis. It is filed as functional, cell-based. In a few lines:
(§2)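 RT112 seeded 300,000/well; after 24 h, 250 or 500 μM or vehicle. Cells plus floating debris harvested immediately or 24 h after treatment, lysed in RIPA with protease inhibitors. About 30 μg protein heated 10 min at 95 °C with DTT, run on SDS-PAGE. Immunoblotted for PARP and caspase 9, Ran as loading control, ECL detection.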
In general terms: In western blotting, separated proteins are transferred to a membrane and probed.

The subject of data set [6] is RT-112. Kind of data set: Induction of apoptosis in human RT112 cells assessed as increase in caspase 9 cleavage at 250 uM incubated for 1 hr and measured immediately after treatment by Western blot analysis. It is filed as functional, cell-based. An outline of the steps: as §2
In data set [7] the test system is RT-112. Kind of data set: Mito-toxicity in mitochondria isolated from human RT112 cells assessed as increase in cytochrome C release at 200 uM incubated for 1 hr and measured after 4 hrs incubation in preservative buffer by Western blot analysis. In kind it is functional. An outline of the steps:
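Mitochondria isolated from 20 million RT112 cells with a kit. Exposed to 200 μM, 100 μM CCCP or 10% DMSO for 1 h at 37 °C, then kept in mitochondria preservative buffer at 37 °C. Spun after 1 h and 4 h into supernatant and pellet; pellet lysed. Cytochrome c in each fraction detected by western blot.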

Data set [8] can be described thus: Toxicity in anesthetized BBN-induced bladder tumor mouse model assessed as cleaved caspase 3 level in tumor adjacent normal […] at 1500 uM administered via intravesical instillation treated for 1 hr administered as 2 doses at 24 hrs interval and measured at 24 hrs after final treatment by hematoxylin and eosin staining based immunohistochemical analysis. Conditions: in vivo, other. In a few lines: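 Bladder tumors induced with 0.05% BBN in drinking water and confirmed by excretory μCT urography. Anesthetized (isoflurane) mice given intravesical 1500 μM or vehicle by catheter. Two 1 h doses 24 h apart. Females received 100 μL in 10% DMSO/PBS; males received doubled concentration in 50 μL of 20% DMSO/PBS. Bladder immunohistology for cleaved caspase-3.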

Data set [9] concerns Mus musculus. Put plainly: Antitumor activity against anesthetized BBN-induced bladder tumor mouse model assessed as increase in cleaved caspase 3 level in dysplasia region at 1500 uM administered via intravesical instillation treated for 1 hr administered as 2 doses at 24 hrs interval and measured at 24 hrs after final treatment by hematoxylin and eosin staining based immunohistochemical analysis. In kind it is functional, organism-based.

The subject of data set [10] is Mus musculus. Put plainly: Induction of urothelium exfoliation in anesthetized female mouse model assessed as effect on urothelial layer thickening at 750 to 1500 uM administered via intravesical instillation after bladder evacuation treated for 1 hr followed by repetition of the treatment after 24 hrs and measured at 24 hrs after final treatment by hematoxylin and eosin staining based analysis. As to conditions: in vivo, other. It is filed as organism-based. An outline of the steps: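 Female mice anesthetized, 1–3% isoflurane. Bladder evacuated, then 100 μL of 750 or 1500 μM in 10% DMSO/PBS (or vehicle) instilled by 24G angiocatheter. Catheter left in place for a 1 h dwell. Repeated after 24 h; mice sacrificed 24 h after final dose. Bladder histology read for urothelial height and layers.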

In data set [11] the test system is RT-112. Kind of data set: Cytotoxicity against human RT112 cells assessed as cellular fragmentation at 250 to 500 uM incubated for 1 hr and measured at 24 hrs after treatment. It is filed as functional, cell-based.
Data set [12] deals with RT-112. Put plainly: Induction of mitochondrial membrane depolarization in human RT112 cells at 200 uM measured after 2 to 4 hrs by JC-1 staining based confocal microscopy. It is filed as functional, cell-based. An outline of the steps: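 RT112 cells, 200000 per glass-bottom dish, plated overnight. Exposed to 200 μM for 45 min, then JC-1 added (final 10 μg/mL) for 15 min. Confocal live imaging, excitation 485 nm, emission 530 and 590 nm, every 15 min for 6 h. Red punctate staining taken as polarized mitochondria, green as depolarized. CCCP as positive control.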

The source made the active and inactive calls. No cut-off for these calls is given here.

`[Br-].[Br-].c1ccc([P+](CCCc2n(Cc3ccc4ccccc4c3)c3ccccc3[n+]2Cc2ccc3ccccc3c2)(c2ccccc2)c2ccccc2)cc1`: the “growth inhibition (GI)” value in the data set on RT-112 [1] and in the data set with RT-4 [3] was “Active” each time. Halving of growth with RT-4 [2] (GI50) required 150 µM. Moreover, the growth at 10 µM turned out to be 53.9% with HCC 2998; 85.5% in the data set with HCT-15; 23.9% in the data set with HT-29; 46.5% in the data set with U-251; 65.2% in the data set with Malme-3M; 37.1% with SK-MEL-28. The growth at 10 µM in the data set with NCI/ADR-RES was determined as 83.7%; in the data set on 786-0 it was 70.8%; with UO-31 it was 61.2%; in the data set on MDA-MB-468, 34.5%. Moreover, the inhibition entry with RT-112 [4] was “Active”. Moreover, the result with RT-112 [5], with RT-112 [6], with RT-112 [7], in the data set on Mus musculus [9], in the data set on RT-112 [11] and in the data set on RT-112 [12] was Active. Moreover, the Activity result (in data set [8]; with Mus musculus [10]) was “Non-Toxic” each time.
